FLuc inhib CS – Photinus pyralis luciferase inhibition counter-screen; P08659; ATPLite firefly luciferase biochemical luminescence, 10 min; inhibition, % at 10 µM; actives 1.5% (n = 200,000); AID 1006;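 active = inhibition above about 50% when tested at 10 µM, limit read from the data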
C8 TRAIL sens – caspase-8 TRAIL sensitization. NB7+C8 cells + TRAIL, ATPlite viability luminescence. inhibition (viability loss, TRAIL sensitization), % at 10 µM. actives 1% (n = 360,000). AID 624354;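 active = compounds causing at least 50% loss of cell viability in the single-dose screen, relative to plate controls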
Wee1 stabilizer – inhibitors of human Wee1 degradation. P30291. HeLa Luc-Wee1K328M stability, luciferase luminescence; 100% = proteasome inhibitor MG132 effect. reporter increase, % at 5 µM. actives 1.2% (n = 220,000);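 active = activation above the mean of all tested compounds plus 3 SD, set per screening run, cut at about 8.8% in these data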;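 note: cells exposed to compound for 20 h before luminescence read; 0% = DMSO alone and 100% = MG132 at 30 µM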
PPC-1+TRAIL kill – PPC-1 cancer cell killing with TRAIL present; PPC-1 cells + TRAIL, ATPLite viability luminescence; cell killing (% activity), % at 4 µM or 5 µM; actives 0.41% (n = 220,000);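 active = cell killing above 50% in the first pass at 4 µM, then a duplicate retest at 5 µM averaging 50% or more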;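 note: plate controls were cells with TRAIL plus DMSO for no effect and medium-only wells lacking cells for full effect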
FLuc act counter – affects firefly luciferase, flagging false hits in luciferase stimulation screens. P08659. ATPlite luciferase biochemical, luminescence, 10 min; 0 = ATP-free wells, 1 = DMSO control. activation factor at 10 µM. 200,000 tested, under 10 active. AID 1027;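 active = luciferase activation factor, scaled between plate controls, of at least 2 with compound at 10 µM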
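Assay system: Luciferase/luciferin detection reagent, cell-free biochemical luciferase assay / Read-out: luciferase activation / Benchmarks: No-ATP low control, compound-free enzyme-plus-ATP high control / Medium: PBS buffer for ATP / Detection: luminescence measurement of luciferase light output / Schedule: 10 min at ambient temperature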
PKD1 inh – PKD1 (human) kinase inhibition; PKD1 kinase fluorescence polarization assay; inhibition, % (no concentration beside the values); actives 0.056% (n = 200,000); AID 797; in the data active = inhibition above about 50%
Target sequence (Q15139 whole entry, looked up): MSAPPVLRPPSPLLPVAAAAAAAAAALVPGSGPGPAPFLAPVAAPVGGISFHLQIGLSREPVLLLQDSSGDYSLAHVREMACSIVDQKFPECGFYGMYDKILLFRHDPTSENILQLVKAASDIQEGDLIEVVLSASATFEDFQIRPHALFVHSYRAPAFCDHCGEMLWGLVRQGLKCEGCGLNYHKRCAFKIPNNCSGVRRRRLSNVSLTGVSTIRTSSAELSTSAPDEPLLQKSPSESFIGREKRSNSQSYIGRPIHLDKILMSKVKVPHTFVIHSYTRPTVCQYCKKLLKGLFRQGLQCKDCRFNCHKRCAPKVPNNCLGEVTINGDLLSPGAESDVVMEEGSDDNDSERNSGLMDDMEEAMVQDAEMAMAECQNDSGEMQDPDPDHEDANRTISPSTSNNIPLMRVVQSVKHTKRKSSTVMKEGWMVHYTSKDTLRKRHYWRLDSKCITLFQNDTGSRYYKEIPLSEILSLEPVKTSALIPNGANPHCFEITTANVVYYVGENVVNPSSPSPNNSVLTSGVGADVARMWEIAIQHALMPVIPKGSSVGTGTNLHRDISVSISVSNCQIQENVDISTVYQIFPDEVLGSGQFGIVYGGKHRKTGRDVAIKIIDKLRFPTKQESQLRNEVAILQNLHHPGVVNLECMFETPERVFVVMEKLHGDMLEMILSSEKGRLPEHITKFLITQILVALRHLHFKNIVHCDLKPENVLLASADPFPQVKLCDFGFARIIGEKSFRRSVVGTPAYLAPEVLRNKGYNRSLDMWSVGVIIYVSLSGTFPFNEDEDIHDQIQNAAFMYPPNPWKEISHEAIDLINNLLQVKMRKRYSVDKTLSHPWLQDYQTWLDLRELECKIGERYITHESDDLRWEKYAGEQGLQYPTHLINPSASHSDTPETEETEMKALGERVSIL
Active calls of the source: *. This is a sample that favours compounds with a hit; in the whole collection about 2.2% have one here.

COc1ccc(Cl)cc1C(=O)Nc1ccc2c(c1)OCO2 was read as FLuc inhib CS 38, C8 TRAIL sens 2, Wee1 stabilizer -4, PPC-1+TRAIL kill 27, FLuc act counter 0.6 and PKD1 inh 0.
O=C(c1ccc(-c2cccc(Cl)c2Cl)o1)N1CCOCC1 was read as FLuc inhib CS 29, C8 TRAIL sens -2, Wee1 stabilizer 6, PPC-1+TRAIL kill -2, FLuc act counter 0.7 and PKD1 inh -7.
`CCN1CCN(c2ccc(S(=O)(=O)N3CCCCC3)cc2NC(=O)c2ccc([N+](=O)[O-])s2)CC1` gave C8 TRAIL sens 53*.
COc1ccccc1/C=C/C1(C(=O)NC2CCCC2)CC(=O)N1c1ccc(F)cc1 (configuration not stated) was read as FLuc inhib CS -7, C8 TRAIL sens 92*, Wee1 stabilizer 1, PPC-1+TRAIL kill 7, FLuc act counter 1.1 and PKD1 inh -3.
Screening COc1ccc(-n2c(C)cc(/C=C3\SC(=S)NC3=O)c2C)cc1 returned FLuc inhib CS 8, C8 TRAIL sens -12, Wee1 stabilizer 4, PPC-1+TRAIL kill -4, FLuc act counter 0.9 and PKD1 inh -2.
For CCOc1ccc(/C=C/C(=O)C(C(N)=O)=C2SCCS2)cc1 the results were FLuc inhib CS 58*, C8 TRAIL sens 40, Wee1 stabilizer 6, PPC-1+TRAIL kill 43, FLuc act counter 0.4 and PKD1 inh -15.
Screening CC1CCCN(CCCNC(=O)C2CC(=O)N(CCc3ccccc3)C2)C1 (configuration not stated) returned C8 TRAIL sens -20.
`COc1ncccc1-c1nnn(-c2ccccc2)n1` gave FLuc inhib CS 54*, C8 TRAIL sens 22, Wee1 stabilizer 4, PPC-1+TRAIL kill 17, FLuc act counter 0.5 and PKD1 inh 7.
Screening Cc1ccc(NC(=O)c2ccc(OCC3CCCO3)cc2)nc1 (configuration not stated) returned C8 TRAIL sens 21.
For Cc1ccc(Nc2c(-c3ccc(N4CCOCC4)cc3)nc3cnccn23)cc1 the results were C8 TRAIL sens 11, Wee1 stabilizer -1 and PPC-1+TRAIL kill 11.
O=C(OCc1nnc(-c2ccccc2)o1)C12CC3CC(CC(Br)(C3)C1)C2 was read as FLuc inhib CS 0, C8 TRAIL sens 10, Wee1 stabilizer 9.6*, PPC-1+TRAIL kill 9, FLuc act counter 1 and PKD1 inh -2.
Screening O=C1CCC/C(=N\NC(=O)COc2ccc(Cl)cc2)C1 returned FLuc inhib CS -7, C8 TRAIL sens -4, Wee1 stabilizer 1, PPC-1+TRAIL kill 20, FLuc act counter 1.1 and PKD1 inh -5.
CCN(CC)c1ccc(NS(=O)(=O)c2ccc(OC)cc2)cc1 was read as FLuc inhib CS -6, C8 TRAIL sens -5, Wee1 stabilizer -4, PPC-1+TRAIL kill -9, FLuc act counter 1.1 and PKD1 inh -8.
CCOc1ccc(N2CC(C(=O)Nc3cccc(C(=O)NC4CC4)c3)CC2=O)cc1 (configuration not stated) was read as C8 TRAIL sens 3.
O=C1C2C3C=CC(C2C(=O)N1c1ccc(O)cc1)C1C2C(=O)N(c4ccc(O)cc4)C(=O)C2C31 (configuration not stated) was read as C8 TRAIL sens 11, Wee1 stabilizer 0 and PPC-1+TRAIL kill 17.
For CCOc1ccc(NC(=O)c2nccnc2CO)cc1 the results were FLuc inhib CS 63*, C8 TRAIL sens 49, Wee1 stabilizer 3, PPC-1+TRAIL kill 25, FLuc act counter 0.4 and PKD1 inh -3.
Screening Brc1cc(Cc2nnc(-c3ccccc3)o2)c(Br)s1 returned C8 TRAIL sens -7, Wee1 stabilizer 1 and PPC-1+TRAIL kill 4.
For NC(=O)C(CC(=O)O)NC(=O)[C@@H]1CCOc2c(I)cc([N+](=O)[O-])cc2C(=O)N[C@@H](CCC(=O)O)C(=O)N[C@@H](CO)C(=O)N1 (some centres not stated) the results were FLuc inhib CS -6, Wee1 stabilizer 8.8*, PPC-1+TRAIL kill 10, FLuc act counter 1.1 and PKD1 inh -4.
`N/C(=N\OC(=O)c1ccc2ccccc2c1)c1ccc(Br)cc1` gave FLuc inhib CS -1, C8 TRAIL sens -3, Wee1 stabilizer 1, PPC-1+TRAIL kill 24, FLuc act counter 1 and PKD1 inh -4.
CC(C)c1ccc2nc(N)sc2c1 was read as FLuc inhib CS 67*, C8 TRAIL sens 24, Wee1 stabilizer 6, PPC-1+TRAIL kill 8, FLuc act counter 0.3 and PKD1 inh 6.
For S=C(c1ccc(-c2ccc(Cl)cc2Cl)o1)N1CCCCC1 the results were FLuc inhib CS 33, C8 TRAIL sens 19, Wee1 stabilizer 10*, PPC-1+TRAIL kill 15, FLuc act counter 0.7 and PKD1 inh -6.
For CCOc1cc(C(=O)Nn2cnnc2)cc(OCC)c1OCC the results were FLuc inhib CS -1, C8 TRAIL sens 2, Wee1 stabilizer 8.9*, PPC-1+TRAIL kill 8, FLuc act counter 1 and PKD1 inh 1.
For CCOC(=O)c1ccccc1NC(=O)C(C)Oc1ccccc1 (configuration not stated) the results were FLuc inhib CS -8, C8 TRAIL sens -3, Wee1 stabilizer 9.7*, PPC-1+TRAIL kill 9, FLuc act counter 1.1 and PKD1 inh -5.
For Cc1nc(NC(=O)c2ccc(Br)s2)sc1C(=O)N(C)C the results were FLuc inhib CS 40, C8 TRAIL sens 13, Wee1 stabilizer 11*, PPC-1+TRAIL kill 32, FLuc act counter 0.6 and PKD1 inh -4.
For CCOc1ccc2nc(NC(=O)c3cccnc3)sc2c1 the results were FLuc inhib CS 60*, C8 TRAIL sens 35, Wee1 stabilizer -4, PPC-1+TRAIL kill 33, FLuc act counter 0.4 and PKD1 inh -17.
For COc1ccc(C=C2CCc3ccccc3C2=O)cc1 the results were C8 TRAIL sens 87*.
For O=C(COC(=O)c1ccc(F)cc1F)Nc1cccc(S(=O)(=O)N2CCOCC2)c1 the results were C8 TRAIL sens 5.
CC(C)(C)c1ccc(C(=O)Nc2ccccc2Cl)cc1 was read as FLuc inhib CS 59*, C8 TRAIL sens 40, Wee1 stabilizer 7, PPC-1+TRAIL kill 21, FLuc act counter 0.4 and PKD1 inh -7.
Screening COc1ccc(-n2c3c(cc(C(=O)NCC(=O)c4ccccc4)c2=O)C(=O)CC(C)(C)C3)cc1 returned C8 TRAIL sens -23.
CC[n+]1c(/C=C/N(C)c2ccccc2)oc2ccc(Cl)cc21 was read as FLuc inhib CS -1, C8 TRAIL sens 20, Wee1 stabilizer 0, PPC-1+TRAIL kill 7, FLuc act counter 1 and PKD1 inh 4.
`CC(C)N1CCN(Cc2ccc(C#CCCO)cc2)CC1CCO` (configuration not stated) gave FLuc inhib CS -7, C8 TRAIL sens -1, Wee1 stabilizer 1, PPC-1+TRAIL kill 10, FLuc act counter 1.1 and PKD1 inh -8.
`COc1ccc(C2CC(c3cccs3)=NN2C(=O)CCl)cc1OC` (configuration not stated) gave C8 TRAIL sens 96*.
Screening O=S(=O)(c1ccc(Br)s1)N1CCNCC1 returned C8 TRAIL sens 11, Wee1 stabilizer 3 and PPC-1+TRAIL kill 7.
`O=C(COc1ccc(Oc2ccccc2)cc1)NCc1cn2ccccc2n1` gave FLuc inhib CS -4, C8 TRAIL sens -5, Wee1 stabilizer 10*, PPC-1+TRAIL kill 6, FLuc act counter 1 and PKD1 inh 7.
Screening Cc1ccc2sc(N(CCCN(C)C)C(=O)c3ccc(S(=O)(=O)N(C)C)cc3)nc2c1C returned FLuc inhib CS -4, C8 TRAIL sens -9, Wee1 stabilizer -2, PPC-1+TRAIL kill 16, FLuc act counter 1 and PKD1 inh 7.
For Cc1ccc(C(=O)CSC2=C(C#N)C(c3ccco3)C3=C(CCCC3=O)N2)cc1 (configuration not stated) the results were FLuc inhib CS 0, C8 TRAIL sens 7, Wee1 stabilizer -1, PPC-1+TRAIL kill 4, FLuc act counter 1 and PKD1 inh -10.
For Cc1ccccc1Nc1nnc(SCC2CCCCO2)s1 (configuration not stated) the results were FLuc inhib CS 60*, C8 TRAIL sens 41, Wee1 stabilizer 3, PPC-1+TRAIL kill 40, FLuc act counter 0.4 and PKD1 inh -2.

Assay outcomes as filed in PubChem BioAssay.
